Test results reported in ChEMBL document CHEMBL1681637, “Synthesis and antitubercular activity of monocyclic nitroimidazoles: insights from econazole” (Bioorg Med Chem Lett, 2011).
Values after ≈ are worked out from the molar mass of the structure shown.

Key:
Vero = experiment: Cytotoxicity against african green monkey Vero cells by MTT assay; type: cell-based; conditions: Chlorocebus sabaeus
How it was run: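 Vero cells were exposed to compound stocks made in DMSO and serially diluted 2-fold in RPMI 1640 medium. The top test concentration varied between compounds because of limited solubility. MTT read-out followed the kit manufacturer's protocol.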

Candida albicans = experiment: Antifungal activity against Candida albicans ATCC 90027 after 48 hrs by broth microdilution method; type: functional; conditions: ATCC 90027, 48 h

Compound | IC50 (Vero) | MIC (Candida albicans)
Cc1nc([N+](=O)[O-])cn1CC(OCc1ccc(Cl)cc1)c1ccc(Cl)cc1Cl (racemic) | > 31 µg/mL | > 256 µg/mL
CSc1nc([N+](=O)[O-])cn1CC(OCc1ccc(Cl)cc1)c1ccc(Cl)cc1Cl (racemic) | > 13 µg/mL | > 256 µg/mL
CSc1nc([N+](=O)[O-])cn1CC(OCc1cc(F)cc(F)c1)c1ccc(Cl)cc1Cl (racemic) | > 135 µg/mL | > 256 µg/mL
O=[N+]([O-])c1cn(CC(OCc2ccc(F)cc2)c2ccc(F)cc2F)cn1 (racemic) | > 50 µg/mL | > 256 µg/mL
O=[N+]([O-])c1cn(CC(O)c2ccc(Cl)cc2Cl)cn1 (racemic) | > 250 µg/mL | > 256 µg/mL
COc1nc([N+](=O)[O-])cn1CC(OCc1ccc(Cl)cc1)c1ccc(F)cc1F (racemic) | > 13 µg/mL | > 256 µg/mL
COc1nc([N+](=O)[O-])cn1CC(OCc1cc(F)cc(F)c1)c1ccc(Cl)cc1Cl (racemic) | > 50 µg/mL | > 256 µg/mL
COc1nc([N+](=O)[O-])cn1CC(O)c1ccc(F)cc1 (racemic) | > 100 µg/mL | > 256 µg/mL
CSc1nc([N+](=O)[O-])cn1CC(OCc1ccc(Cl)cc1)c1ccc(F)cc1F (racemic) | > 13 µg/mL | > 256 µg/mL
O=[N+]([O-])c1cn(CC(O)c2ccccc2)c(Br)n1 (racemic) | > 100 µg/mL | > 256 µg/mL
COc1nc([N+](=O)[O-])cn1CC(O)c1ccc([N+](=O)[O-])cc1 (racemic) | > 100 µg/mL | > 256 µg/mL
O=[N+]([O-])c1cn(CC(OCc2ccc(Cl)cc2)c2ccc(Cl)cc2Cl)cn1 (racemic) | > 16 µg/mL | > 256 µg/mL
COc1nc([N+](=O)[O-])cn1CC(O)c1ccc(Cl)cc1 (racemic) | > 100 µg/mL | > 256 µg/mL
O=[N+]([O-])c1cn(CC(OCc2ccc(F)cc2)c2ccc(Cl)cc2Cl)cn1 (racemic) | > 16 µg/mL | > 256 µg/mL
COc1nc([N+](=O)[O-])cn1CC(O)c1ccccc1 (racemic) | > 100 µg/mL | > 256 µg/mL
O=[N+]([O-])c1cn(CC(O)c2ccc(F)cc2F)cn1 (racemic) | 292 µg/mL (≈ 1080 µM) | > 256 µg/mL
O=[N+]([O-])c1cn(CC(OCc2ccc(Cl)cc2)c2ccc(F)cc2F)c(Br)n1 (racemic) | > 25 µg/mL | > 256 µg/mL
O=[N+]([O-])c1cn(CC(OCc2ccc(OC(F)(F)F)cc2)c2ccc(Cl)cc2Cl)cn1 (racemic) | > 25 µg/mL | > 256 µg/mL
O=[N+]([O-])c1cn(CC(OCc2ccc(Cl)cc2)c2ccc(Cl)cc2Cl)c(Br)n1 (racemic) | > 62.5 µg/mL | > 256 µg/mL
O=[N+]([O-])c1cn(CC(OCc2ccc(Cl)cc2)c2ccc(F)cc2F)cn1 (racemic) | > 25 µg/mL | > 256 µg/mL
CSc1nc([N+](=O)[O-])cn1CC(OCc1ccc(F)cc1)c1ccc(Cl)cc1Cl (racemic) | > 13 µg/mL | > 256 µg/mL
COc1nc([N+](=O)[O-])cn1CC(O)c1ccc(-c2ccccc2)cc1 (racemic) | > 100 µg/mL | > 256 µg/mL
O=[N+]([O-])c1cn(CC(OCc2ccccc2F)c2ccc(Cl)cc2Cl)cn1 (racemic) | > 63 µg/mL | > 256 µg/mL
O=[N+]([O-])c1cn(CC(OCc2cc(F)cc(F)c2)c2ccc(F)cc2F)cn1 (racemic) | > 50 µg/mL | > 256 µg/mL
O=[N+]([O-])c1cn(CC(OCc2cc(F)ccc2F)c2ccc(Cl)cc2Cl)cn1 (racemic) | > 25 µg/mL | > 256 µg/mL

Compound | IC50 (Vero) | MIC (Candida albicans)
COc1nc([N+](=O)[O-])cn1CC(OCc1ccc(OC(F)(F)F)cc1)c1ccc(Cl)cc1Cl (racemic) | > 13 µg/mL | > 256 µg/mL
O=[N+]([O-])c1cn(CC(OCc2cc(F)cc(F)c2)c2ccc(Cl)cc2Cl)c(Br)n1 (racemic) | > 6 µg/mL | > 256 µg/mL
COc1nc([N+](=O)[O-])cn1CC(OCc1ccc(F)cc1)c1ccc(Cl)cc1Cl (racemic) | > 13 µg/mL | > 256 µg/mL
COc1nc([N+](=O)[O-])cn1CC(O)c1ccc(Cl)cc1Cl (racemic) | 100 µg/mL (≈ 301 µM) | > 256 µg/mL
O=[N+]([O-])c1cn(CC(O)c2ccc(-c3ccccc3)cc2)c(Br)n1 (racemic) | > 100 µg/mL | > 256 µg/mL
COc1nc([N+](=O)[O-])cn1CC(OCc1ccc(F)cc1)c1ccc(F)cc1F (racemic) | > 25 µg/mL | > 256 µg/mL
O=[N+]([O-])c1cn(CC(O)c2ccc(F)cc2F)c(Br)n1 (racemic) | > 200 µg/mL | > 256 µg/mL
COc1nc([N+](=O)[O-])cn1CC(OCc1ccc(OC(F)(F)F)cc1)c1ccc(F)cc1F (racemic) | > 25 µg/mL | > 256 µg/mL
O=[N+]([O-])c1cn2c(n1)OC[C@@H](OCc1ccc(OC(F)(F)F)cc1)C2 [PRETOMANID] | – | > 256 µg/mL
O=[N+]([O-])c1cn(CC(O)c2ccc(Cl)cc2Cl)c(Br)n1 (racemic) | 100 µg/mL (≈ 262 µM) | > 256 µg/mL
O=[N+]([O-])c1cn(CC(OCc2ccc(OC(F)(F)F)cc2)c2ccc(F)cc2F)cn1 (racemic) | > 50 µg/mL | > 256 µg/mL
O=[N+]([O-])c1cn(CC(O)c2ccc(Cl)cc2)c(Br)n1 (racemic) | > 100 µg/mL | > 256 µg/mL
O=[N+]([O-])c1cn(CC(O)c2ccc(F)cc2)c(Br)n1 (racemic) | > 100 µg/mL | > 256 µg/mL
O=[N+]([O-])c1cn(CC(OCc2ccc(F)cc2F)c2ccc(Cl)cc2Cl)cn1 (racemic) | > 25 µg/mL | > 256 µg/mL
O=[N+]([O-])c1cn(CC(OCc2cc(F)cc(F)c2)c2ccc(Cl)cc2Cl)cn1 (racemic) | > 25 µg/mL | > 256 µg/mL
O=[N+]([O-])c1cn(CC(OCc2ccccc2F)c2ccc(Cl)cc2Cl)c(Br)n1 (racemic) | > 63 µg/mL | > 256 µg/mL
COc1nc([N+](=O)[O-])cn1CC(OCc1ccc(Cl)cc1)c1ccc(Cl)cc1Cl (racemic) | > 8 µg/mL | > 256 µg/mL
COc1nc([N+](=O)[O-])cn1CC(O)c1ccc(F)cc1F (racemic) | > 100 µg/mL | > 256 µg/mL
Cc1ccc(C(O)Cn2cc([N+](=O)[O-])nc2Br)c(C)c1 (racemic) | 22 µg/mL (≈ 64.7 µM) | > 256 µg/mL
Cc1nc([N+](=O)[O-])cn1CC(O)c1ccc(Cl)cc1Cl (racemic) | > 250 µg/mL | > 256 µg/mL
CSc1nc([N+](=O)[O-])cn1CC(O)c1ccc(Cl)cc1Cl (racemic) | 59 µg/mL (≈ 169 µM) | > 256 µg/mL
COc1nc([N+](=O)[O-])cn1CC(O)c1ccc(C)cc1C (racemic) | 84 µg/mL (≈ 288 µM) | > 256 µg/mL
Clc1ccc(COC(Cn2ccnc2)c2ccc(Cl)cc2Cl)cc1 (stereo not drawn) [ECONAZOLE] | – | 16 µg/mL (≈ 41.9 µM)
O=[N+]([O-])c1cn(CC(OCc2ccc(F)cc2)c2ccc(Cl)cc2Cl)c(Br)n1 (racemic) | > 16 µg/mL | > 256 µg/mL
O=[N+]([O-])c1ccc(C(O)Cn2cc([N+](=O)[O-])nc2Br)cc1 (racemic) | > 100 µg/mL | > 256 µg/mL
